The text below walks through data of ChEMBL document CHEMBL5252510, “A Novel Potent Oral Series of VEGFR2 Inhibitors Abrogate Tumor Growth by Inhibiting Angiogenesis” (J Med Chem, 2016).

For data set [1], the system named is B16-BL6. As to the kind of experiment: Antitumor activity against mouse B16-BL6 cells implanted in C57BL/6jNpa mouse assessed as primary tumor growth inhibition by measuring T/C ratio at 1 mg/kg, po qd started on day 7 post implantation measured after 21 days. As to conditions: time 7-21 day.
A short description of data set [2]: Half life in OFA rat at 3 mg/kg, po measured upto 24 hrs by HPLC/UV analysis. The format is ADME, organism-based. As to conditions: in vivo. The procedure, abridged:
(§1)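 Female OFA rats, femoral artery/vein catheterized and recovered 96 h. Oral gavage of a micronized suspension in 0.5 % carboxymethyl cellulose at 25 or 3 mg/kg. Bioavailability taken against femoral-vein iv dosing. Plasma sampled 5 min–24 h (9 time points).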

Data set [3] is described as follows: Oral bioavailability in OFA rat at 25 mg/kg measured upto 24 hrs by HPLC/UV analysis. In kind it is ADME, organism-based. As to conditions: in vivo. The procedure, abridged: as §1
Data set [4] in a line: Half life in OFA rat at 25 mg/kg, po measured upto 24 hrs by HPLC/UV analysis. In kind it is ADME, organism-based. As to conditions: in vivo. In a few lines: as §1
The nature of data set [5]: Dose normalized AUC(0 to infinity) in OFA rat at 25 mg/kg, po measured upto 24 hrs by HPLC/UV analysis. As to conditions: in vivo. In kind it is ADME, organism-based. In a few lines: as §1
The test system of data set [6] is BN472 cell. The data set can be described thus: Antitumor activity against rat BN472 cell implanted in Brown-Norway rat assessed as reduction in perfused blood vessels at 3 mg/kg, po qd measured upto 14 days by Hoechst staining based microscopic analysis. In kind it is functional, organism-based. As to conditions: time <= 14.0 day. In a few lines:
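BN472-bearing Brown-Norway rats dosed orally; Hoechst dye i.v. shortly before sacrifice to mark perfused vessels; tumors cryosectioned at 10 micron, blocked in 10 % goat serum/0.1 % Triton X-100, stained with rabbit anti-Ki67 (1:200) or anti-caspase 3 (1:10) and fluorescent secondary antibodies; fluorescence microscopy.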

The source made the active and inactive calls. The calls are words filed in the database; no cut-off is given here.

Consider `O=C(Nc1cccc(C(F)(F)F)c1)c1cccc2cc(Oc3cc(CO)ncn3)ccc12` [BFH-772], for which the T/C in data set [1] is 0.73. In data set [2], this compound had a half-life of 4.1 h.

`Nc1nccc(Oc2ccc3c(C(=O)Nc4cccc(C(F)(F)F)c4)cccc3c2)n1`: the bioavailability in data set [3] amounted to 35%. In data set [4], this compound had a half-life of 2 h. Moreover, the AUC/dose in data set [5] is 1.22 µmol·h/L.

Regarding `Nc1nccc(Oc2ccc3c(C(=O)Nc4ccc(F)c(C(F)(F)F)c4)cccc3c2)n1`, the outcome in data set [6] was Active.
